A word on the IC50: it is the concentration at which inhibition is half-maximal. The low end stands for inhibition by little substance, the high end for a need for much substance. A word on the inhibition: it is how much of the control response was suppressed.

One experiment concerns HepG2. Nature of the experiment: Cytotoxicity against human HepG2 cells after 72 hrs by MTT assay. The experiment is classed as functional, cell-based. Particulars: HepG2, 72 h. In outline: (§1)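 Freshly trypsinized cells were seeded at 5000–10,000 per well in 96-well plates. Attached cells were given MTT (0.5 mg/ml, 1 h), solubilized in DMSO and read at 550 nm. IC₅₀ came from survival curves as mean ± S.E.M., n = 2.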
Background: Tetrazolium assays rely on reduction of a dye to a coloured formazan, in cell work by metabolically active cells.

Experiment [1] can be described thus: Cytotoxicity against human Hep3B cells after 72 hrs by MTT assay. In kind it is functional, cell-based, Hep 3B2. The gist of the method:
as §1

The subject of the next experiment is MCF7. Description: Cytotoxicity against human MCF7 cells after 72 hrs by MTT assay. In kind it is functional, cell-based. Particulars: MCF7, 72 h. In outline: (§2)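 Freshly trypsinized cells were seeded at 5000–10,000 per well in 96-well plates. […] Attached cells were given MTT (0.5 mg/ml, 1 h), solubilized in DMSO and read at 550 nm. IC₅₀ came from survival curves as mean ± S.E.M., n = 2.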

The test system of the next experiment is Ca9-22. Description: Cytotoxicity against human Ca9-22 cells after 72 hrs by MTT assay. The experiment is classed as functional, cell-based. Particulars: Ca9-22, 72 h. The gist of the method:
as §2

For a further experiment, the system named is MDA-MB-231. Description: Cytotoxicity against human MDA-MB-231 cells after 72 hrs by MTT assay. In kind it is functional, cell-based. Particulars: MDA-MB-231, 72 h. The gist of the method:
as §2

The next experiment has as its system A549. Nature of the experiment: Cytotoxicity against human A549 cells after 72 hrs by MTT assay. Particulars: A549, 72 h. In kind it is functional, cell-based. The gist of the method: as §2
For experiment [2], the system named is Hepatitis C virus. Description: Antiviral activity against HCV infected in human Huh7 cells assessed as inhibition of viral replication at 10 uM after 4 days. In kind it is functional, Hepacivirus hominis. Particulars: Huh-7, 96 h. The gist of the method:
(§3)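 Ava5 cells, Huh-7 hepatoma cells carrying a subgenomic HCV replicon, seeded at 5 ×10⁴ per well in 24-well plates and treated for 4 days. Cell extracts were normalized by protein assay and 5 µg was run on 8% SDS-PAGE and transferred to PVDF. Blots were blocked in 5% skim milk and probed for NS3 with GAPDH as loading control. Signals came from HRP secondaries and ECL and were quantified by densitometry.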

Experiment [3] concerns Hepatitis C virus. Nature of the experiment: Antiviral activity against HCV infected in human Huh7 cells assessed as inhibition of viral replication at 5 uM after 4 days. Particulars: Hepacivirus hominis, Huh-7. The experiment is classed as functional, organism-based. The gist of the method:
as §3

The source made the active and inactive calls. No cut-off for these calls is given here. Where only a bound is given, the exact number is not on record here.

Turning to `CC(=O)OC[C@H](Cc1ccccc1)NC(=O)[C@H](Cc1ccccc1)NC(=O)OCC1c2ccccc2-c2ccccc21`, the IC50 (in the experiment on HepG2; in experiment [1]; in the experiment with MCF7; with Ca9-22; in the experiment on MDA-MB-231) was above 55 µM in each case.

Consider `CC(=O)OC[C@@H](Cc1ccccc1)NC(=O)[C@H](Cc1ccc(O)cc1)NC(=O)OCC1c2ccccc2-c2ccccc21`, for which the IC50 in the experiment on MCF7, with A549 and in the experiment on MDA-MB-231 was above 55 µM in each case.

`O=C(N[C@@H](Cc1ccc2ccccc2c1)C(=O)N[C@@H](COC(=O)c1ccccc1)Cc1ccccc1)OCC1c2ccccc2-c2ccccc21` registered an IC50 with MDA-MB-231 above 55 µM.

`O=C(N[C@@H](Cc1ccccc1)C(=O)N[C@@H](COC(=O)c1ccccc1)Cc1ccccc1)OCC1c2ccccc2-c2ccccc21`: the IC50 (in experiment [1]; in the experiment on MCF7; with Ca9-22; in the experiment with MDA-MB-231) was above 55 µM in each case.

Compound `O=C(N[C@@H](Cc1ccc(O)cc1)C(=O)N[C@H](COC(=O)c1ccccc1)Cc1ccccc1)OCC1c2ccccc2-c2ccccc21` showed an IC50 in the experiment on HepG2 above 55 µM.

On to `O=C(N[C@@H](Cc1c[nH]c2ccccc12)C(=O)N[C@@H](COC(=O)c1ccccc1)Cc1ccccc1)OCC1c2ccccc2-c2ccccc21`, for which, in the experiment on Hepatitis C virus [2], the inhibition at 10 µM stood at 72%. In addition, the inhibition entry in the experiment with Hepatitis C virus [3] is “inactive”.

With `O=C(N[C@@H](Cc1ccc(O)cc1)C(=O)N[C@H](CO)Cc1ccccc1)OCC1c2ccccc2-c2ccccc21`, the IC50 in the experiment with MCF7, in the experiment with A549 and with MDA-MB-231 was above 55 µM throughout.

On to `CC(C)[C@H](NC(=O)OCC1c2ccccc2-c2ccccc21)C(=O)N[C@H](COC(=O)c1ccccc1)Cc1ccccc1`, for which the IC50 (with HepG2; in experiment [1]; with MCF7; in the experiment on A549; in the experiment on MDA-MB-231) was above 55 µM in each case.

Consider `CC(C)[C@H](NC(=O)OCC1c2ccccc2-c2ccccc21)C(=O)N[C@@H](COC(=O)c1ccccc1)Cc1ccccc1`, for which the IC50 in the experiment on HepG2, in the experiment on MCF7, with A549 and with MDA-MB-231 was above 55 µM in each case.

`CC(=O)OC[C@@H](Cc1ccccc1)NC(=O)[C@H](Cc1ccccc1)NC(=O)OCC1c2ccccc2-c2ccccc21` registered an IC50 in the experiment on MCF7 above 55 µM.

Turning to `O=C(N[C@@H](Cc1c[nH]c2ccccc12)C(=O)N[C@H](CO)Cc1ccccc1)OCC1c2ccccc2-c2ccccc21`, the IC50 (in experiment [1]; with MCF7; with Ca9-22; with MDA-MB-231) was above 55 µM throughout.

For the compound `O=C(N[C@@H](Cc1ccccc1)C(=O)N[C@H](CO)Cc1ccccc1)OCC1c2ccccc2-c2ccccc21`, the IC50 (in the experiment on HepG2; in experiment [1]; in the experiment on MCF7; with A549; in the experiment with Ca9-22; with MDA-MB-231) was above 55 µM throughout.

As for `O=C(N[C@@H](Cc1ccc2ccccc2c1)C(=O)N[C@@H](CO)Cc1ccccc1)OCC1c2ccccc2-c2ccccc21`, the IC50 in the experiment with MCF7, in the experiment on A549 and in the experiment on MDA-MB-231 was above 55 µM each time.

In the case of `CC(=O)OC[C@H](Cc1ccccc1)NC(=O)[C@H](Cc1c[nH]c2ccccc12)NC(=O)OCC1c2ccccc2-c2ccccc21`, the IC50 (in experiment [1]; in the experiment on MCF7) was above 55 µM in each case.

Turning to `O=C(N[C@@H](Cc1ccccc1)C(=O)N[C@@H](CO)Cc1ccccc1)OCC1c2ccccc2-c2ccccc21`, the IC50 (in the experiment with HepG2; in experiment [1]; in the experiment on MCF7; in the experiment on A549; in the experiment on Ca9-22; with MDA-MB-231) was above 55 µM in each case.

The compound `CC(=O)OC[C@@H](Cc1ccccc1)NC(=O)[C@H](Cc1ccc2ccccc2c1)NC(=O)OCC1c2ccccc2-c2ccccc21` showed an IC50 in the experiment on MDA-MB-231 above 55 µM.

`CC(=O)OC[C@H](Cc1ccccc1)NC(=O)[C@H](Cc1ccc(O)cc1)NC(=O)OCC1c2ccccc2-c2ccccc21`: the IC50 (in experiment [1]; with MCF7; in the experiment with A549; in the experiment with Ca9-22; with MDA-MB-231) was above 55 µM each time.

On to `COc1cccc2c1C(=O)c1c(O)c3c(c(O)c1C2=O)C[C@@](O)(C(=O)CO)C[C@@H]3O[C@H]1C[C@H](N)[C@H](O)[C@H](C)O1` [DOXORUBICIN], for which the IC50 amounted to 0.4 µM with A549, 1.3 µM with Ca9-22 and 0.1 µM in the experiment with MDA-MB-231.

For `CC(C)[C@H](NC(=O)OCC1c2ccccc2-c2ccccc21)C(=O)N[C@H](CO)Cc1ccccc1`, the IC50 (in experiment [1]; with MCF7; with A549; with MDA-MB-231) was above 55 µM throughout.

On to `O=C(N[C@@H](Cc1ccc(O)cc1)C(=O)N[C@@H](COC(=O)c1ccccc1)Cc1ccccc1)OCC1c2ccccc2-c2ccccc21`, for which the concentration for half-maximal inhibition (IC50) (in the experiment with HepG2; in experiment [1]; in the experiment on MCF7; in the experiment with MDA-MB-231) was above 55 µM in each case. For the same compound, the inhibition at 10 µM in the experiment with Hepatitis C virus [2] was found to be 87%. Further, in the experiment on Hepatitis C virus [3], the inhibition entry was “inactive”.

As for `CC(=O)OC[C@H](Cc1ccccc1)NC(=O)[C@@H](NC(=O)OCC1c2ccccc2-c2ccccc21)C(C)C`, the IC50 (in experiment [1]; in the experiment on MCF7; in the experiment with A549; in the experiment on Ca9-22; in the experiment on MDA-MB-231) was above 55 µM in each case.

Regarding `O=C(N[C@@H](Cc1ccccc1)C(=O)N[C@H](COC(=O)c1ccccc1)Cc1ccccc1)OCC1c2ccccc2-c2ccccc21`, the IC50 (in the experiment with HepG2; in experiment [1]; in the experiment with MCF7; with Ca9-22; in the experiment with MDA-MB-231) was above 55 µM in each case.

As for `O=C(N[C@@H](Cc1ccc2ccccc2c1)C(=O)N[C@H](COC(=O)c1ccccc1)Cc1ccccc1)OCC1c2ccccc2-c2ccccc21`, the IC50 (with HepG2; in experiment [1]; with MCF7; in the experiment on A549; with Ca9-22; in the experiment on MDA-MB-231) was above 55 µM each time.

As to `CC(=O)OC[C@H](Cc1ccccc1)NC(=O)[C@H](Cc1ccc2ccccc2c1)NC(=O)OCC1c2ccccc2-c2ccccc21`, in experiment [1], the IC50 was above 55 µM.

Consider `O=C(N[C@@H](Cc1ccc2ccccc2c1)C(=O)N[C@H](CO)Cc1ccccc1)OCC1c2ccccc2-c2ccccc21`, for which the IC50 (in experiment [1]; with MCF7; with MDA-MB-231) was above 55 µM in each case.

As to `CC(C)[C@H](NC(=O)OCC1c2ccccc2-c2ccccc21)C(=O)N[C@@H](CO)Cc1ccccc1`, the IC50 in the experiment on MCF7, in the experiment on A549 and in the experiment on MDA-MB-231 was above 55 µM throughout.

(Values after ChEMBL document CHEMBL1165906, “Cytotoxic N-(fluorenyl-9-methoxycarbonyl) (Fmoc)-dipeptides: structure-activity relationships and synergistic studies” (Eur J Med Chem, 2010).)
